Assay results gathered from unrelated publications.
Each line is one published result; the experiments were not run side by side.
Target: G protein-coupled receptor kinase 5 (GRK5, Homo sapiens, UniProt P34947)

Compound	read-out	action	technique	concentration	measurement	value
N#CCCc1ccc2c(c1)-c1[nH]c3ccc([N+](=O)[O-])cc3c1CC(=O)N2	cell-free assay			0.5 µM	remaining signal	103%
Cc1ccc(Nc2nccc(N(C)c3ccc4c(C)n(C)nc4c3)n2)cc1S(N)(=O)=O	enzyme activity	inhibitor		10 µM	inhibition	-10%
CCCS(=O)(=O)Nc1ccc(F)c(C(=O)c2c[nH]c3ncc(-c4ccc(Cl)cc4)cc23)c1F	enzyme activity	inhibitor		1 µM	inhibition	< 10%
CC(C)(C)c1nc2c(s1)c1nc(N)ncc1c1ccc(NS(=O)(=O)c3c(F)cccc3F)c(F)c12	enzyme activity	inhibitor	radiometric	1 µM	remaining activity	84%
O=C(Nc1cnn(-c2csc(C(=O)NC3COC3)c2)c1)Nc1ccccc1Cl	enzyme activity	inhibitor		5 µM	remaining activity	98%
O=C1NC(=O)c2cc(Nc3ccc(F)cc3)c(Nc3ccc(F)cc3)cc21	cell-free assay			0.5 µM	remaining signal	101%
CCCOc1ccc(OC)c(F)c1C(=O)c1ccc(C(=O)N[C@@H]2CNC[C@H]2NC(=O)c2ccc3[nH]ncc3c2)cc1	enzyme activity	inhibitor		10 µM	remaining activity	114%
CC(C)(C)c1nc(-c2cccc(NS(=O)(=O)c3c(F)cccc3F)c2F)c(-c2ccnc(N)n2)s1	enzyme activity	inhibitor	radiometric	1 µM	remaining activity	85%
CNC(=O)c1cc(Oc2ccc(NC(=O)Nc3ccc(Cl)c(C(F)(F)F)c3)cc2)ccn1	enzyme activity	inhibitor		0.3 µM	inhibition	7%
CN1CC(Oc2cnc(C#N)cc2-c2ccn3nc(NC(=O)C4CC4)cc3c2)C1	enzyme activity	inhibitor		1 µM	inhibition	3%
Cc1ccc(NC(=O)c2ccc(C)c(C(F)(F)F)c2)cc1C#Cc1nn(C2CCC(O)CC2)c2ncnc(N)c12 (centres unmarked)	cell-free assay			10 µM	remaining signal	99%
COc1cc2ncnc(Nc3ccc(Oc4ccccc4)c(C)c3C)c2cc1OC	enzyme activity	inhibitor		1 µM	inhibition	0%
COc1cc(Cl)c(C(=O)N[C@@H](CN[C@H]2CC[C@@H](N)CC2)Cc2ccc(C#N)cc2)cc1-c1ccc(CN[C@H](C)c2ccc(C)cc2)o1	enzyme activity	inhibitor		1 µM	remaining activity	99%
Cc1sc(C(=O)NC2COC2)cc1-n1cc(NC(=O)Nc2c(F)cccc2Cl)cn1	enzyme activity	inhibitor		10 µM	remaining activity	113%
CC(C)(O)[C@H]1CC[C@H](Nc2ccc3ncc(-c4cccc(C(F)(F)F)c4)n3n2)CC1	enzyme activity	inhibitor		1 µM	remaining activity	95.1%
Cc1cnc(NC2CCOCC2)nc1-n1cnc(C(=O)NC(CN)c2cc(F)cc(Cl)c2)c1 (centres unmarked)	enzyme activity	inhibitor	radiometric	1 µM	remaining activity	96%
COc1cc2ncnc(Nc3ccc(Oc4ccccc4)cc3C)c2cc1OC	enzyme activity	inhibitor		1 µM	inhibition	-2%
Cc1cc(NC(=O)c2cccc3cc(-c4cccc5[nH]nc(N)c45)ccc23)ccc1F	enzyme activity	inhibitor		0.1 µM	activity vs control	112%
CCN(CC)c1ccc(C2=NNC(=O)CC2C)cc1[N+](=O)[O-] (centres unmarked)	enzyme activity	inhibitor		10 µM	remaining activity	103%
Cc1ccc(C(=O)NCc2ccsc2)cc1C#Cc1cn(C(C)C)c2ncnc(N)c12	enzyme activity	inhibitor		1 µM	activity vs control	111%
